Experimental data as given in ChEMBL document CHEMBL1145928, “Guanidino N-substituted and N,N-disubstituted derivatives of the kappa-opioid antagonist GNTI” (J Med Chem, 2003).

Columns and labels:
[1] = target: T1, Kappa-type opioid receptor (Homo sapiens, UniProt P41145); test: Binding affinity against cloned human Opioid receptor kappa 1 transfected into chinese hamster ovary cells using [3H]U-69593 as radioligand; type: cell-based
In short: (§1)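 Competition binding in CHO cells transfected with cloned human opioid receptors, using [3H]DAMGO (μ), [3H]Cl-DPDPE (δ) and [3H]U69,593 (κ) as displaced radioligands. Hill slopes were examined. Data are averages of two experiments, each run in triplicate.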

[2] = target: T2, Delta-type opioid receptor (Homo sapiens, UniProt P41143); test: Antagonistic activity against cloned human Opioid receptor delta 1 using DPDPE as ligand in [35S]GTP-gamma-S, assay; type: functional
T2 sequence (P41143 whole entry): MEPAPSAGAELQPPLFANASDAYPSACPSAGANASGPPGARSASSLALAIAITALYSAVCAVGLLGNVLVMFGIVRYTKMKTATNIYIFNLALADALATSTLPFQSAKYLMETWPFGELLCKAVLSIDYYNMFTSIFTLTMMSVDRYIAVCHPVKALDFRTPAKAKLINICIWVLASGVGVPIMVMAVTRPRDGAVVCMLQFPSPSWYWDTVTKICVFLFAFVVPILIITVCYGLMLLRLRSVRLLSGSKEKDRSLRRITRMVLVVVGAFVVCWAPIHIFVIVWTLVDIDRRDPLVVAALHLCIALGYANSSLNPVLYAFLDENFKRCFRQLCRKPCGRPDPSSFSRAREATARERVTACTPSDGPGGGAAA

[3] = target: T2, Delta-type opioid receptor; test: Binding affinity against cloned human Opioid receptor delta 1 transfected into chinese hamster ovary cells using [3H]Cl-DPDPE as radioligand; type: cell-based; in short: as §1
[4] = target: T1, Kappa-type opioid receptor; test: Antagonistic activity against cloned human Opioid receptor kappa 1 using U69,593 as ligand in [35S]GTP-gamma-S, assay; type: functional
[5] = target: T3, Mu-type opioid receptor (Homo sapiens, UniProt P35372); test: Binding affinity against cloned human Opioid receptor mu 1 transfected into chinese hamster ovary cells using [3H]DAMGO as radioligand; type: cell-based; in short: as §1
T3 sequence (P35372 whole entry): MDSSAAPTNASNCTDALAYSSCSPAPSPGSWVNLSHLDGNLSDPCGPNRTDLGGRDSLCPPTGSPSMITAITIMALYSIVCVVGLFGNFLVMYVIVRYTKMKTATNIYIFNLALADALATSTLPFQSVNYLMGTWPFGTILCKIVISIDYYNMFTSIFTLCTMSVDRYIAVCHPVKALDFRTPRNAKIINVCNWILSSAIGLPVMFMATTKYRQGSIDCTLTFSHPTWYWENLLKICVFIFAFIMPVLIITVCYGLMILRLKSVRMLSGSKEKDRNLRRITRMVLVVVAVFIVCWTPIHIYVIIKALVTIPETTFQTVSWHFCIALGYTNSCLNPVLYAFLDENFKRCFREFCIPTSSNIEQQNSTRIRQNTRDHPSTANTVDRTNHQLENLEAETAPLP

[6] = target: T3, Mu-type opioid receptor; test: Antagonistic activity against cloned human Opioid receptor mu 1 using DAMGO as ligand in [35S]GTP-gamma-S, assay; type: functional
[7] = target: T4, Opioid receptors; delta & kappa (Homo sapiens) (UniProt P41145+P41143); test: Ratio of (Ke) delta-opioid receptor to that of (Ke) kappa-opioid receptor; type: protein assay
T4 sequence (P41143 whole entry, looked up): as the sequence (P41143 whole entry) above
T4 sequence (P41145 whole entry, looked up): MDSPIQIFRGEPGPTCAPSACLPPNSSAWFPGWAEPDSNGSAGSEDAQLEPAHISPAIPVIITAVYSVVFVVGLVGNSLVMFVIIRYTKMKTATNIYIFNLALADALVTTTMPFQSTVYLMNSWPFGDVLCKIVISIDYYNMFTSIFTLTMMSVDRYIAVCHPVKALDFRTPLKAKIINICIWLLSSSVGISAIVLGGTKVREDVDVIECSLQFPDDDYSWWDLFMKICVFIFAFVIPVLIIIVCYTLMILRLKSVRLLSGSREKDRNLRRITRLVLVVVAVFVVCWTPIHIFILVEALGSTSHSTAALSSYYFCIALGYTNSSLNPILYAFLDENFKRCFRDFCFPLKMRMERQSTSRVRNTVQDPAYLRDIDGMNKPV
In short: (§2)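 Selectivity ratios taken from [35S]GTPγS antagonist values in CHO membranes expressing cloned human receptors (μ with DAMGO, δ with Cl-DPDPE, κ with U69,593), as μ/κ and δ/κ. Values are means of five or six experiments.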

[8] = target: T5, Opioid receptors; mu & kappa (Homo sapiens) (UniProt P41145+P35372); test: Ratio of (Ke) mu-opioid receptor to that of (Ke) kappa-opioid receptor; type: protein assay; in short: as §2
T5 sequence (P35372 whole entry, looked up): as the sequence (P35372 whole entry) above
T5 sequence (P41145 whole entry, looked up): as the sequence (P41145 whole entry, looked up) above

[9] = target: T4, Opioid receptors; delta & kappa (Homo sapiens); test: Ratio of (Ki) delta-opioid receptor to that of (Ki) kappa-opioid receptor; type: protein assay
In short: (§3)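 Ki ratios μ/κ and δ/κ from competition binding in CHO cells with cloned human receptors, displacing [3H]DAMGO, [3H]Cl-DPDPE or [3H]U69,593. Data are averages of two experiments, each run in triplicate.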

[10] = target: T5, Opioid receptors; mu & kappa (Homo sapiens); test: Ratio of (Ki) mu-opioid receptor to that of (Ki) kappa-opioid receptor; type: protein assay; in short: as §3

T1 sequence (P41145 whole entry): as the sequence (P41145 whole entry, looked up) above

Compound	Ki [1]	Ke [2]	Ki [3]	Ke [4]	Ki [5]	Ke [6]	Ratio [7]	Ratio [8]	Ratio [9]	Ratio [10]
N=C(N)NCCc1ccc2[nH]c3c(c2c1)C[C@@]1(O)[C@H]2Cc4ccc(O)c5c4[C@@]1(CCN2CC1CC1)[C@H]3O5	0.49 nM	0.88 nM	4.93 nM	0.4 nM	5.69 nM	1.25 nM	2	3	10	12
N/C(=N\CCc1ccc2[nH]c3c(c2c1)C[C@@]1(O)[C@H]2Cc4ccc(O)c5c4[C@@]1(CCN2CC1CC1)[C@H]3O5)NCc1ccc(Cl)cc1	2.41 nM	1.48 nM	19.2 nM	0.23 nM	7.74 nM	2.61 nM	6	11	8	3
N/C(=N\CCc1ccc2[nH]c3c(c2c1)C[C@@]1(O)[C@H]2Cc4ccc(O)c5c4[C@@]1(CCN2CC1CC1)[C@H]3O5)NCc1ccc([N+](=O)[O-])cc1	2.14 nM	1.34 nM	11.7 nM	0.17 nM	9.21 nM	2.2 nM	8	13	5	4
N/C(=N\CCc1ccc2[nH]c3c(c2c1)C[C@@]1(O)[C@H]2Cc4ccc(O)c5c4[C@@]1(CCN2CC1CC1)[C@H]3O5)NCc1ccc(N)cc1	0.95 nM	0.95 nM	5.05 nM	0.25 nM	7.78 nM	1.57 nM	4	6	5	8
CCCN/C(=N\CC1CC1)Nc1ccc2[nH]c3c(c2c1)C[C@@]1(O)[C@H]2Cc4ccc(O)c5c4[C@@]1(CCN2CC1CC1)[C@H]3O5	2.38 nM	6.31 nM	15.5 nM	0.08 nM	22.4 nM	3.26 nM	79	41	6.5	9
N/C(=N\CCc1ccc2[nH]c3c(c2c1)C[C@@]1(O)[C@H]2Cc4ccc(O)c5c4[C@@]1(CCN2CC1CC1)[C@H]3O5)NCc1ccccc1	1.42 nM	1.36 nM	7.24 nM	0.13 nM	3.54 nM	2.94 nM	10	23	5	2
N/C(=N/Cc1ccc(N)cc1)Nc1ccc2[nH]c3c(c2c1)C[C@@]1(O)[C@H]2Cc4ccc(O)c5c4[C@@]1(CCN2CC1CC1)[C@H]3O5	0.63 nM	10.8 nM	23.9 nM	0.09 nM	7.89 nM	1.22 nM	120	14	68	13
N/C(=N/Cc1ccc([N+](=O)[O-])cc1)Nc1ccc2[nH]c3c(c2c1)C[C@@]1(O)[C@H]2Cc4ccc(O)c5c4[C@@]1(CCN2CC1CC1)[C@H]3O5	1.61 nM	16.7 nM	95.8 nM	0.18 nM	26.3 nM	3.71 nM	93	21	60	16
N/C(=N/Cc1ccccc1)Nc1ccc2[nH]c3c(c2c1)C[C@@]1(O)[C@H]2Cc4ccc(O)c5c4[C@@]1(CCN2CC1CC1)[C@H]3O5	0.86 nM	4.09 nM	26.8 nM	0.06 nM	10.5 nM	1.41 nM	68	24	31	12
CCCC/N=C(\NCCCC)Nc1ccc2[nH]c3c(c2c1)C[C@@]1(O)[C@H]2Cc4ccc(O)c5c4[C@@]1(CCN2CC1CC1)[C@H]3O5	6.96 nM	5.24 nM	15 nM	0.44 nM	18.3 nM	5.66 nM	12	13	2	3
N/C(=N/Cc1ccc(O)cc1)Nc1ccc2[nH]c3c(c2c1)C[C@@]1(O)[C@H]2Cc4ccc(O)c5c4[C@@]1(CCN2CC1CC1)[C@H]3O5	3.26 nM	18.3 nM	41.9 nM	0.1 nM	14.7 nM	12.7 nM	183	127	13	4.5
Oc1ccc2c3c1O[C@H]1c4[nH]c5ccc(N/C(=N/CC6CC6)NCc6ccccc6)cc5c4C[C@@]4(O)[C@@H](C2)N(CC2CC2)CC[C@]314	3.91 nM	3.28 nM	18.1 nM	0.17 nM	17.7 nM	2.75 nM	19	16	5	4.5
N/C(=N/Cc1cccc(O)c1)Nc1ccc2[nH]c3c(c2c1)C[C@@]1(O)[C@H]2Cc4ccc(O)c5c4[C@@]1(CCN2CC1CC1)[C@H]3O5	2.74 nM	4.35 nM	17.6 nM	0.13 nM	14.2 nM	4.28 nM	33	33	6	5
CCC/N=C(\NCCC)Nc1ccc2[nH]c3c(c2c1)C[C@@]1(O)[C@H]2Cc4ccc(O)c5c4[C@@]1(CCN2CC1CC1)[C@H]3O5	2.72 nM	2.43 nM	8.52 nM	0.26 nM	9.83 nM	4.59 nM	9	18	3	4
CCCC/N=C(\NCCCC)NCCc1ccc2[nH]c3c(c2c1)C[C@@]1(O)[C@H]2Cc4ccc(O)c5c4[C@@]1(CCN2CC1CC1)[C@H]3O5	4.8 nM	1.05 nM	6.73 nM	0.39 nM	7.89 nM	4.62 nM	3	12	1.5	1.5
N/C(=N/Cc1ccc(Cl)cc1)Nc1ccc2[nH]c3c(c2c1)C[C@@]1(O)[C@H]2Cc4ccc(O)c5c4[C@@]1(CCN2CC1CC1)[C@H]3O5	0.66 nM	7.67 nM	85 nM	0.14 nM	29.8 nM	5.24 nM	55	37	129	45
N=C(N)NCc1ccc2[nH]c3c(c2c1)C[C@@]1(O)[C@H]2Cc4ccc(O)c5c4[C@@]1(CCN2CC1CC1)[C@H]3O5	0.18 nM	15.5 nM	70 nM	0.04 nM	36.9 nM	3.23 nM	389	81	389	205
